{"source": "ChEMBL document CHEMBL2086264", "key": {"[1]": {"assay": "Inhibition of Staphylococcus aureus PlsY expressed in Escherichia coli FB23281 using [U-14C]glycerol-PO4 as substrate after 20 mins by scintillation counting", "in_short": "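Membranes from E. coli FB23281 (ΔplsY) expressing S. aureus PlsY (SA1187), 4 µg per reaction. pH 7.4 buffer of 100 mM Tris–HCl, 150 mM NaCl, 1 mg/mL BSA and 5 mM Na3VO4, with 100 µM [U-14C]glycerol-PO4. Started with 16:0-PO4 (final 100 µM), 20 min at 37°C. Spotted on filter discs, washed in graded ice-cold TCA, scintillation counted.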"}, "Staphylococcus aureus [2]": {"tested_on": "Staphylococcus aureus", "assay": "Antibacterial activity against Staphylococcus aureus ATCC 29213 after overnight incubation by microbroth dilution assay", "format": "functional", "in_short": "(§1)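 CLSI M7A7 microbroth dilution in Mueller-Hinton broth; S. pneumoniae broth given 5% lysed horse blood. DMSO stocks of 10 mg/mL; twofold dilutions to final 200–0.0125 µg/mL. Mid-log inoculum (OD600 0.5) diluted to final OD600 0.0005 (~10^5 CFU/mL). Overnight at 37°C; MIC is the lowest concentration inhibiting 90% of visible growth.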"}, "Streptococcus pneumoniae": {"tested_on": "Streptococcus pneumoniae", "assay": "Antibacterial activity against Streptococcus pneumoniae R6 after overnight incubation by microbroth dilution assay", "format": "functional", "in_short": "as §1"}, "Bacillus subtilis": {"tested_on": "Bacillus subtilis", "assay": "Antibacterial activity against Bacillus subtilis ATCC 23857 after overnight incubation by microbroth dilution assay", "format": "functional", "in_short": "as §1"}, "Bacillus anthracis [3]": {"tested_on": "Bacillus anthracis", "assay": "Antibacterial activity against Bacillus anthracis after overnight incubation by microbroth dilution assay", "format": "functional"}, "Staphylococcus aureus [4]": {"tested_on": "Staphylococcus aureus", "assay": "Growth inhibition of Staphylococcus aureus RN4220 harboring gpsA mutant at 6.25 to 100 uM measured immediately by spectrophotometry", "format": "functional, organism-based"}, "Staphylococcus aureus [5]": {"tested_on": "Staphylococcus aureus", "assay": "Inhibition of protein synthesis in Staphylococcus aureus RN4220 harboring gpsA mutant assessed as inhibition of [3H]amino acid incorporation into protein at 50 uM incubated for 15 mins before [3H]amino acid addition measured after 30 mins by scintillation counting", "format": "functional, organism-based", "in_short": "(§2)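 RN4220 at OD600 0.5 in 10 mL aliquots, 15 min with compound. Then 30 min with 10 µCi label: 3H amino acid mix (protein), [3H]thymidine (DNA) or [3H]uracil (stable RNA). Cells collected on 0.45 µm filters, counted, OD600-normalized and expressed relative to untreated cells. Duplicates, mean with standard error.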"}, "Staphylococcus aureus [6]": {"tested_on": "Staphylococcus aureus", "assay": "Inhibition of DNA synthesis in Staphylococcus aureus RN4220 harboring gpsA mutant assessed as inhibition of [3H]thymidine incorporation into DNA at 50 uM incubated for 15 mins before [3H]thymidine addition measured after 30 mins by scintillation counting", "format": "functional, organism-based", "in_short": "as §2"}, "Staphylococcus aureus [7]": {"tested_on": "Staphylococcus aureus", "assay": "Inhibition of RNA synthesis in Staphylococcus aureus RN4220 harboring gpsA mutant assessed as inhibition of [3H]uracil incorporation into RNA at 50 uM incubated for 15 mins before [3H]uracil addition measured after 30 mins by scintillation counting", "format": "functional, organism-based", "in_short": "as §2"}, "[8]": {"tested_on": "Staphylococcus aureus subsp. aureus RN4220", "assay": "Inhibition of PlsY-mediated lipid synthesis in Staphylococcus aureus RN4220 harboring gpsA mutant assessed as increase in [14C]-labeled free fatty acid level"}, "[9]": {"tested_on": "Staphylococcus aureus subsp. aureus RN4220", "assay": "Inhibition of PlsY in Staphylococcus aureus RN4220 harboring gpsA mutant assessed as Fab4-mediated fatty acid chain elongation measured as 15C fatty acid level at 25 uM after 2.5 hrs by mass spectrophotometry", "parameters": "scale not given: the % may be the effect or the level left", "in_short": "(§3)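 RN4220 grown in Luria-Bertani broth at 37°C with 225 rpm shaking to OD600 0.5. 50 mL cultures treated for 2.5 h alongside a DMSO control. Lipids extracted by Bligh–Dyer and fatty acids analyzed by gas chromatography. Weight percent, mean of duplicates; not detected means <1%.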"}, "[10]": {"tested_on": "Staphylococcus aureus subsp. aureus RN4220", "assay": "Inhibition of PlsY in Staphylococcus aureus RN4220 harboring gpsA mutant assessed as Fab4-mediated fatty acid chain elongation measured as 16C fatty acid level at 25 uM after 2.5 hrs by mass spectrophotometry", "parameters": "scale not given: the % may be the effect or the level left", "in_short": "as §3"}, "[11]": {"tested_on": "Staphylococcus aureus subsp. aureus RN4220", "assay": "Inhibition of PlsY in Staphylococcus aureus RN4220 harboring gpsA mutant assessed as Fab4-mediated fatty acid chain elongation measured as 17C fatty acid level at 25 uM after 2.5 hrs by mass spectrophotometry", "parameters": "scale not given: the % may be the effect or the level left", "in_short": "as §3"}, "[12]": {"tested_on": "Staphylococcus aureus subsp. aureus RN4220", "assay": "Inhibition of PlsY in Staphylococcus aureus RN4220 harboring gpsA mutant assessed as Fab4-mediated fatty acid chain elongation measured as 21C fatty acid level at 25 uM after 2.5 hrs by mass spectrophotometry", "parameters": "scale not given: the % may be the effect or the level left", "in_short": "as §3"}, "[13]": {"tested_on": "Staphylococcus aureus subsp. aureus RN4220", "assay": "Inhibition of PlsY in Staphylococcus aureus RN4220 harboring gpsA mutant assessed as Fab4-mediated fatty acid chain elongation measured as 18C fatty acid level at 50 uM after 2.5 hrs by mass spectrophotometry", "parameters": "scale not given: the % may be the effect or the level left", "in_short": "as §3"}, "[14]": {"tested_on": "Staphylococcus aureus subsp. aureus RN4220", "assay": "Inhibition of PlsY in Staphylococcus aureus RN4220 harboring gpsA mutant assessed as Fab4-mediated fatty acid chain elongation measured as 20C fatty acid level at 50 uM after 2.5 hrs by mass spectrophotometry", "parameters": "scale not given: the % may be the effect or the level left", "in_short": "as §3"}, "[15]": {"tested_on": "Staphylococcus aureus subsp. aureus RN4220", "assay": "Inhibition of PlsY in Staphylococcus aureus RN4220 harboring gpsA mutant assessed as Fab4-mediated fatty acid chain elongation measured as 21C fatty acid level at 50 uM after 2.5 hrs by mass spectrophotometry", "parameters": "scale not given: the % may be the effect or the level left", "in_short": "as §3"}, "[16]": {"tested_on": "Staphylococcus aureus subsp. aureus RN4220", "assay": "Inhibition of PlsY in Staphylococcus aureus RN4220 harboring gpsA mutant assessed as 34C phophotidylglycerol formation at 25 uM after 2.5 hrs by mass spectrophotometry", "in_short": "(§4)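 RN4220 grown in Luria-Bertani broth at 37°C to OD600 0.5. 50 mL aliquots treated for 2.5 h alongside a DMSO control. Cells PBS-washed, lipids extracted by Bligh–Dyer. Phosphatidylglycerol molecular species distribution determined by mass spectrometry.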"}, "[17]": {"tested_on": "Staphylococcus aureus subsp. aureus RN4220", "assay": "Inhibition of PlsY in Staphylococcus aureus RN4220 harboring gpsA mutant assessed as 35C phophotidylglycerol formation at 50 uM after 2.5 hrs by mass spectrophotometry", "in_short": "as §4"}, "[18]": {"tested_on": "Staphylococcus aureus subsp. aureus RN4220", "assay": "Inhibition of PlsY in Staphylococcus aureus RN4220 harboring gpsA mutant assessed as 36C phophotidylglycerol formation at 50 uM after 2.5 hrs by mass spectrophotometry", "in_short": "as §4"}, "Bacillus anthracis [19]": {"tested_on": "Bacillus anthracis", "assay": "Inhibition of protein synthesis in Bacillus anthracis sterne assessed as Inhibition of [3H]amino acid incorporation into protein incubated for 15 mins prior to [3H]amino acid addition measured after 30 mins by scintillation counting", "format": "functional, organism-based"}, "Bacillus anthracis [20]": {"tested_on": "Bacillus anthracis", "assay": "Inhibition of DNA synthesis in Bacillus anthracis sterne assessed as Inhibition of [3H]thymidine incorporation into DNA incubated for 15 mins prior to [3H]thymidine addition measured after 30 mins by scintillation counting", "format": "functional, organism-based"}, "[21]": {"tested_on": "Staphylococcus aureus subsp. aureus RN4220", "assay": "Inhibition of PlsY-mediated lipid synthesis in Staphylococcus aureus RN4220 assessed as inhibition of [14C]acetate incorporation into membrane phospholipids incubated for 15 mins prior to [14C]acetate addition measured after 30 mins by scintillation counting", "in_short": "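Cultures grown from OD600 0.1 to 0.5, split into 10 mL aliquots, exposed to inhibitor or DMSO control for 15 min, then pulsed with [14C]acetate (10 µCi) for 30 min. Cells washed 4× in PBS, lipids extracted by Bligh and Dyer, counted by scintillation and normalized to OD600. Duplicates, mean with standard error.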"}}, "note": "Activity calls are given as the source filed them. No cut-off for these calls is given here."}
{"smiles": "O=C(CCCCCCCc1ccccc1)NS(=O)(=O)Oc1ccccc1", "values": [{"measurement": "IC50", "setting": "[1]", "result": 25, "unit": "µM"}, {"measurement": "MIC90", "setting": "Staphylococcus aureus [2]", "result": 12.5, "unit": "µg/mL"}, {"measurement": "MIC90", "setting": "Streptococcus pneumoniae", "result": 100, "unit": "µg/mL"}, {"measurement": "MIC90", "setting": "Bacillus subtilis", "result": "> 200", "unit": "µg/mL"}, {"measurement": "MIC90", "setting": "Bacillus anthracis [3]", "result": 6.25, "unit": "µg/mL"}, {"measurement": "growth inhibition (GI)", "setting": "Staphylococcus aureus [4]", "result": "inactive"}, {"measurement": "inhibition", "setting": "Staphylococcus aureus [5]", "result": "inactive"}, {"measurement": "inhibition", "setting": "Staphylococcus aureus [6]", "result": "inactive"}, {"measurement": "inhibition", "setting": "Staphylococcus aureus [7]", "result": "inactive"}, {"measurement": "inhibition", "setting": "[8]", "result": "Active"}, {"measurement": "Activity", "setting": "[9]", "result": 37, "unit": "%"}, {"measurement": "Activity", "setting": "[10]", "result": 5, "unit": "%"}, {"measurement": "Activity", "setting": "[11]", "result": 10, "unit": "%"}, {"measurement": "Activity", "setting": "[12]", "result": 12, "unit": "%"}, {"measurement": "Activity", "setting": "[13]", "result": 12, "unit": "%"}, {"measurement": "Activity", "setting": "[14]", "result": 13, "unit": "%"}, {"measurement": "Activity", "setting": "[15]", "result": 14, "unit": "%"}, {"measurement": "inhibition", "setting": "[16]", "result": "Active"}, {"measurement": "inhibition", "setting": "[17]", "result": "Active"}, {"measurement": "inhibition", "setting": "[18]", "result": "Active"}, {"measurement": "inhibition", "setting": "Bacillus anthracis [19]", "result": "Active"}, {"measurement": "inhibition", "setting": "Bacillus anthracis [20]", "result": "Active"}, {"measurement": "inhibition", "setting": "[21]", "result": "Dose-dependent effect"}]}
